{"source": "paper PMC11579016", "about": "(Oncogenesis, 2024)", "key": {"PANC-1 lysate": {"test_system": "PANC-1 lysate", "experiment": "Cleavage assay of SAPE-labeled ADAM9 bacteria with PANC-1 lysate", "format": "biochemical, human", "conditions": "highest PANC-1 lysate concentration, 3 h, FACS; dose-dependent", "procedure,_shortened": "(§1)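 ADAM9 substrate-displaying bacteria were subcultured 1:100 in LB for 45 min at 37 °C, induced with 0.04% arabinose for 1 h, then labeled with SAPE (final […]) for 1 h. 10^7 bacteria were incubated for 3 h with thrombin (final 75 nM) or dilutions of sonicated PANC-1 lysate, with PBS or reaction buffer as controls. After two PBS washes, SAPE-positive bacteria were counted by flow cytometry, with unlabeled bacteria as the negative control.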"}, "thrombin": {"molecular_target": "thrombin (Homo sapiens, UniProt P00734)", "experiment": "Cleavage assay of SAPE-labeled ADAM9 bacteria with thrombin", "format": "biochemical", "conditions": "75 nM thrombin, 3 h, FACS", "procedure,_shortened": "as §1"}, "rMMP9": {"molecular_target": "rMMP9 (Homo sapiens, UniProt P14780)", "sequence (P14780 94-707, species assumed)": "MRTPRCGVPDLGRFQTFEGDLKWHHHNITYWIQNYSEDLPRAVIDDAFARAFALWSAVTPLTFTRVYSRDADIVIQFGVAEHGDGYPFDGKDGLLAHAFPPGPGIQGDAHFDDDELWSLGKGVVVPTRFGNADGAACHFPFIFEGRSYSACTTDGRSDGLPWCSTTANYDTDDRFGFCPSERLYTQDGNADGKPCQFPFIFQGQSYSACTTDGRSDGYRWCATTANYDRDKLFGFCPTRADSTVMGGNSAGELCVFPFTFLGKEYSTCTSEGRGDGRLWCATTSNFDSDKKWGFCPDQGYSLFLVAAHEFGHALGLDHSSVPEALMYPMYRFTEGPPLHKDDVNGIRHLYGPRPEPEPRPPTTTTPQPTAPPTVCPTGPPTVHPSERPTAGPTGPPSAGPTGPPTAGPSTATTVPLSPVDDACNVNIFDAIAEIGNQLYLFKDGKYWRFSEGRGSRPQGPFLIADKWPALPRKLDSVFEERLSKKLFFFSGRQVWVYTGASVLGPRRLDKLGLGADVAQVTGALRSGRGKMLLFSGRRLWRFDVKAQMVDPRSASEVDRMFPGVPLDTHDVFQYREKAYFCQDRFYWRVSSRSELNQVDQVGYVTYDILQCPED", "experiment": "Cleavage assay of SAPE-labeled ADAM9 bacteria with rMMP9, alone or with S3304", "format": "biochemical", "conditions": "200 nM rMMP9, 3 h, FACS"}}, "data": [{"sequence": "PLAQAVRSSK [ADAM9 substrate]", "values": [{"measurement": "ADAM9 substrate cleavage by PANC-1 lysate (loss of SAPE-positive bacteria)", "setting": "PANC-1 lysate", "value": "near-complete"}, {"measurement": "effect on fluorescence of SAPE-labeled ADAM9 bacteria", "setting": "thrombin", "value": "did not reduce fluorescence"}, {"measurement": "effect on SAPE-positivity of ADAM9 bacteria", "setting": "rMMP9", "value": "greatly reduced SAPE-positivity"}]}]}
